Data on 5 molecules can be found in paper PMC6106105 (Journal of the Endocrine Society, 2018).

Experiment [1] addresses T1, rat Sstr2A (Rattus norvegicus, UniProt P30680). It is filed as cell-based. The note with it: for Emax: read-out: cAMP Emax.
Experiment [2] deals with T1, rat Sstr2A. Kind of experiment: Sstr2A receptor internalization, cell surface ELISA in GH12C1-Sstr2A cells. It is filed as cell-based. The note with it: for Emax: read-out: Internalization Emax. Background: In an ELISA, binding on a coated surface is turned into a signal by an enzyme label.
The target of experiment [3] is T1, rat Sstr2A. Kind of experiment: Membrane potential. It is filed as cell-based. The settings on record: read-out: Hyperpolarization Emax.
A further experiment concerns GH4C1 cells. Kind of experiment: Membrane potential. It is filed as cell-based, rat. The note with it: for hyperpolarization response (agonist, in words): 100 nM (Fig. 3A). The method in brief: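 Rat GH4C1 cells grown in F12 with 12.5% horse serum and 2.5% FBS, plated 150,000/well on poly-D-ornithine. Loaded 30 min with FLIPR Membrane Potential blue dye in HEPES-buffered saline, pH 7.4, then equilibrated 15 min at 37°C. After 30 s baseline, agonist was added and fluorescence read for 180 s (ex 530/em 565 nm). Output was F1/F0 minus control trace, averaged over three wells.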

Where two headings read alike, the source gives them in different places. Numbered stars: 1 amine (or outer) side, 2 acyl side, 3 side chain; on linkers, the order of the positions; unused ones are H or OH. Square brackets hold non-standard residues; d marks the D form. Side chains are listed from the residue outwards. Peptide text beside a SMILES is read from it. * marks the point of attachment. Ethylenediamine = C(CN[*:2])N[*:1]; Hyp = O=C(O)[C@@H]1C[C@@H](O)CN1; Phg = N[C@H](C(=O)O)c1ccccc1; CO = O=C([*:1])[*:2]; Bn = c1ccc(C*)cc1

T1 sequence (P30680 whole entry): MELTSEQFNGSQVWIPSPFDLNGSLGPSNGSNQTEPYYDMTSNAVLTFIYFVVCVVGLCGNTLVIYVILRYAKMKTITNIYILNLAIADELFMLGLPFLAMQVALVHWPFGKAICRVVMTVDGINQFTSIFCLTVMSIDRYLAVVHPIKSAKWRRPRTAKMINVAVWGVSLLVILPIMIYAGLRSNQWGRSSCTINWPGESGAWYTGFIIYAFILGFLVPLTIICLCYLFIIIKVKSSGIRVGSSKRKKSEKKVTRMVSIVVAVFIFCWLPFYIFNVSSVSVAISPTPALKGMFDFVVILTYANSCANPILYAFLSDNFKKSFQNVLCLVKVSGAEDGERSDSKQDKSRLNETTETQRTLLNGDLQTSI

In general, Emax refers to the greatest response seen or fitted, relative to the assay's reference. For `C[C@@H](O)[C@@H]1NC(=O)[C@H](CCCCN)NC(=O)[C@@H](Cc2c[nH]c3ccccc23)NC(=O)[C@H](Cc2ccccc2)NC(=O)[C@@H](NC(=O)[C@H](N)Cc2ccccc2)CSSC[C@@H](C(=O)N[C@H](CO)[C@@H](C)O)NC1=O` [Octreotide, octreotide], the maximum response (Emax) on rat Sstr2A [1] and on rat Sstr2A [2] was 100% in each case. Further, the Emax at 0.1 µM at rat Sstr2A [3] was found to be 107%. Moreover, the “hyperpolarization response (agonist, in words)” value in the experiment on GH4C1 cells is “equivalent to that of SS14”.
The EC50 is the concentration that produces a half-maximal response. Read a high EC50 as a need for much substance. In general, Kd refers to the constant that tells how readily two partners part at equilibrium. Low readings indicate higher affinity, high ones lower affinity. As for `NCCCC[C@@H]1NC(=O)[C@@H](Cc2c[nH]c3ccccc23)NC(=O)[C@H](c2ccccc2)NC(=O)[C@@H]2C[C@@H](OC(=O)NCCN)CN2C(=O)[C@H](Cc2ccccc2)NC(=O)[C@H](Cc2ccc(OCc3ccccc3)cc2)NC1=O` [SOM230, pasireotide diaspartate] (cyclo([Hyp]([CO-Ethylenediamine])[Phg][dW]KY(Bn)F); ring closure inferred), on rat Sstr2A [1], a half-maximal response (EC50) required 58 ± 7 nM and the Emax is 100%. Moreover, at rat Sstr2A [2], the Kd was found to be 243 ± 63 nM and the Emax worked out at 5%. For the same molecule, on rat Sstr2A [2] (SOM230 2 µM, 5-minute pretreatment, kept present throughout), the “shift in SS14 potency for receptor internalization after SOM230 pretreatment (Schild-plot analysis)” value is on record as 8.7 fold. The Emax at 1 µM on rat Sstr2A [3] was found to be 5%.
With “Des-AA^1,2,5-[DTrp^8,IAmp^9,^125ITyr^11]-Cbm-SRIF [Rivier #27]”, the “hyperpolarization response (agonist, in words)” value in the experiment on GH4C1 cells was “largely ineffective”.
“H-p-Chloro-Phe-D-Cys-β-(3-pyridyl)-Ala-D-Trp-Lys-tBu-Gly-Cys-2-Nal-NH2 trifluoroacetate salt [PRL-2915]”: the “effect on hyperpolarization response produced by SS14” value in the experiment on GH4C1 cells (PRL-2915 (1 µM), SS14 (1 µM), 15 minutes pretreatment) is “eliminated most of the hyperpolarization response”.
Take `C[C@H](N)C(=O)NCC(=O)N[C@H]1CSSC[C@@H](C(=O)O)NC(=O)[C@H](CO)NC(=O)[C@H]([C@@H](C)O)NC(=O)[C@H](Cc2ccccc2)NC(=O)[C@H]([C@@H](C)O)NC(=O)[C@H](CCCCN)NC(=O)[C@H](Cc2c[nH]c3ccccc23)NC(=O)[C@H](Cc2ccccc2)NC(=O)[C@H](Cc2ccccc2)NC(=O)[C@H](CC(N)=O)NC(=O)[C@H](CCCCN)NC1=O` [SS14, Somatostatin]: the Emax on rat Sstr2A [1] and at rat Sstr2A [2] was 100% each time. Further, on rat Sstr2A [3], the maximal response (Emax) at 0.1 µM worked out at 100%.
